# Active and inactive are the calls of the source. The rule behind the calls is not given here.
# Assays:
# [1] = system: Mus musculus; experiment: Inhibition of B cell activation in C57BL/6 mouse at 1 mg/kg, po after 0.25 hr relative to control; format: functional; conditions: Mus musculus, C57BL/6, po, 0.25 h
# [2] = system: Mus musculus; experiment: Inhibition of B cell activation in C57BL/6 mouse at 1 mg/kg, po after 1 hr relative to control; format: functional; conditions: Mus musculus, C57BL/6, po, 1 h
# Outline: (§1)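 Normal C57BL/6 mice received a single oral dose of 1 mg/kg and were tested in an in vivo B cell stimulation assay. Inhibition of B cell activation was read at 1 h and 24 h after dosing.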
# [3] = system: Mus musculus; experiment: Inhibition of B cell activation in C57BL/6 mouse at 1 mg/kg, po after 24 hr relative to control; format: functional; conditions: Mus musculus, C57BL/6, po, 24 h; outline: as §1
# [4] = Apparent permeability across apical to basolateral side in human Caco2 cells at 1 uM incubated for 2 hrs by LC-MS/MS analysis; format: ADME, cell-based; conditions: Caco-2
# [5] = Cmax in C57BL/6 mouse at 1 mg/kg, po; format: ADME, organism-based; parameters: dose 1 mg/kg, route oral; conditions: in vivo
# [6] = target: hERG (KCNH2) (Homo sapiens, UniProt Q12809); experiment: Inhibition of human ERG expressed in HEK293 cells at 10 uM at -80 mV holding potential by […] relative to control; format: cell-based; conditions: HEK293 cells expressing human ERG
# [7] = Intrinsic clearance in human liver microsomes at 1 uM in presence of NADPH measured up to 30 mins by LC-MS/MS analysis; format: ADME, Microsome; conditions: read-out: CLH
# [8] = Kinetic solubility of the compound; format: physicochemical; conditions: read-out: Kinetic_solubility
# [9] = organism: Homo sapiens; experiment: Selectivity ratio, ratio of IC50 for EGFR (unknown origin) to IC50 for full length human BTK ([…])
# [10] = target: Epidermal growth factor receptor (Homo sapiens, UniProt P00533); experiment: Inhibition of N-terminal GST-tagged human EGFR (696 to end aminoacids) expressed in baculovirus infected Sf21 cells
# [11] = target: T1, Tyrosine-protein kinase BTK (Homo sapiens, UniProt Q06187); experiment: Covalent inhibition of N-terminal GST-fused human BTK (2-659(end) amino acids) expressed in baculovirus expression system using FITC-AHA-EEPLYWSFPAKKK-NH2 as substrate incubated for 90 mins by microfluidic off-Chip Mobility Shift Assay
# [12] = target: T1, Tyrosine-protein kinase BTK; experiment: Inhibition of BTK in human PBMC cells assessed as reduction in anti-IgM-stimulated CD69 expression on B cells preincubated for 60 mins followed by goat F(ab')2 anti-human IgM stimulation and measured after overnight incubation by flow cytometry; format: cell-based
# [13] = Efflux ratio in human Caco2 cells; format: ADME, cell-based; conditions: Caco-2
# [14] = target: Voltage-gated inwardly rectifying potassium channel KCNH2 (Homo sapiens, UniProt Q12809); experiment: Inhibition of human ERG expressed in HEK293 cells at -80 mV holding potential by […]; format: cell-based
# [15] = Stability of the compound in plasma (unknown origin) assessed as compound remaining at 4 hrs; format: ADME, cell-free; conditions: read-out: Stability
# [16] = system: Rattus norvegicus; experiment: Antiarthritic activity in Lewis rat model of collagen-induced arthritis assessed as reduction in ankle swelling at 0.1 mg/kg, po administered via gavage once daily starting from day 6 to day 16 and measured from day 11 to day 17 by caliper method
# [17] = system: Rattus norvegicus; experiment: Antiarthritic activity in Lewis rat model of collagen-induced arthritis assessed as reduction in ankle histopathological scores at 0.1 mg/kg, po administered via gavage once daily starting from day 6 to day 16 relative to control; parameters: scale not given: the % may be the effect or the level left
# [18] = target: Tyrosine-protein kinase BTK (Homo sapiens, UniProt Q06187, C481S); experiment: Inhibition of BTK Cys481S mutant (unknown origin)
# Sequence of Tyrosine-protein kinase BTK (Homo sapiens, UniProt Q06187, C481S) (Q06187 2-659 C481S limits assumed): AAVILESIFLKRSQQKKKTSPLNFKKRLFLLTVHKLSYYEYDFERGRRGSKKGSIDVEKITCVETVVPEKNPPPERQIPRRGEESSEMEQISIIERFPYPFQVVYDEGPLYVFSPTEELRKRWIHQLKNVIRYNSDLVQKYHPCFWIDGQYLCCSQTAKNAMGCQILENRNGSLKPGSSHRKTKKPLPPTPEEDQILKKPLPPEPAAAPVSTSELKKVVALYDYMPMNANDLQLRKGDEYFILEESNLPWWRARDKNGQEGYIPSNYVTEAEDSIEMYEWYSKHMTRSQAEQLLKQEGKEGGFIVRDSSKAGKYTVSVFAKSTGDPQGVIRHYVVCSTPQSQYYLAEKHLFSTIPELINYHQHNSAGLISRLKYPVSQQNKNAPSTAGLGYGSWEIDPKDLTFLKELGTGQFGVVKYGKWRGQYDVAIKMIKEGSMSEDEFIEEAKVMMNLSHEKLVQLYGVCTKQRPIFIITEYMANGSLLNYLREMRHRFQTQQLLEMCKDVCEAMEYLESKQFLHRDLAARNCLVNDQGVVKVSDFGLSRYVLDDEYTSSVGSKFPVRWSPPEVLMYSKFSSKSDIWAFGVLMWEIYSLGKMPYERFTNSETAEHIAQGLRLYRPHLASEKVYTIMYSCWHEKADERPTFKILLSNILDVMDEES
# Sequence of Epidermal growth factor receptor (P00533 whole entry, the tested form may be a part): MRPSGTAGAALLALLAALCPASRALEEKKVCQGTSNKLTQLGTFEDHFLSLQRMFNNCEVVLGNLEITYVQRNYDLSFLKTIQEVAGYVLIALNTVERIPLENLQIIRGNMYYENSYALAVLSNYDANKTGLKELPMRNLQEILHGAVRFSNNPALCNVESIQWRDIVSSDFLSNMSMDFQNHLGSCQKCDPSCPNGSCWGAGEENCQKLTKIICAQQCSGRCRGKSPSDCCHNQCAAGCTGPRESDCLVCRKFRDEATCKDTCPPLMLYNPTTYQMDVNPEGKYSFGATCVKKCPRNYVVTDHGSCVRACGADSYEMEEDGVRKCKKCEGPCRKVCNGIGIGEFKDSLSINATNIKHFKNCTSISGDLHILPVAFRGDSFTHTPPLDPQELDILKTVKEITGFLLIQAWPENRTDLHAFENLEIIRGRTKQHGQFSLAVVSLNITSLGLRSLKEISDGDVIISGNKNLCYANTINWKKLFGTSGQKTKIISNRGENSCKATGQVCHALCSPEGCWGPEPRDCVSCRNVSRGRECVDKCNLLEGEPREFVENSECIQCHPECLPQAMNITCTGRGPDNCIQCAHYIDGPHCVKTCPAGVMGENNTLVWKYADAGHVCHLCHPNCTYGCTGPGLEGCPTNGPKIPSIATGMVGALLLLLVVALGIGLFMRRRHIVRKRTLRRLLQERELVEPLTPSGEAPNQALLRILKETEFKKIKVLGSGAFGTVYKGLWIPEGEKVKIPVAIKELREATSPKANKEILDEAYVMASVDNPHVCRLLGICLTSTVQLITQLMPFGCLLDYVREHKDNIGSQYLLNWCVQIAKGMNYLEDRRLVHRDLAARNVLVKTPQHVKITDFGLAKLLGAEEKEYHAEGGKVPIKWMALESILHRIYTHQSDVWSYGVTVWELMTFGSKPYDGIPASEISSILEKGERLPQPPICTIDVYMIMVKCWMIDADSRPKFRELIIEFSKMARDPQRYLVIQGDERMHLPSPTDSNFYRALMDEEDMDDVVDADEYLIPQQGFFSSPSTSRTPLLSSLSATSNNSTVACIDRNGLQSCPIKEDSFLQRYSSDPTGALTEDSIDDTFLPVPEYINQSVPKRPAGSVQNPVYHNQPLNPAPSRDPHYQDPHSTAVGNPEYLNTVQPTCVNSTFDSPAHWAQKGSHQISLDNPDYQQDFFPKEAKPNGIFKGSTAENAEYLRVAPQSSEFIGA
# Sequence of Voltage-gated inwardly rectifying potassium channel KCNH2 (Q12809 whole entry): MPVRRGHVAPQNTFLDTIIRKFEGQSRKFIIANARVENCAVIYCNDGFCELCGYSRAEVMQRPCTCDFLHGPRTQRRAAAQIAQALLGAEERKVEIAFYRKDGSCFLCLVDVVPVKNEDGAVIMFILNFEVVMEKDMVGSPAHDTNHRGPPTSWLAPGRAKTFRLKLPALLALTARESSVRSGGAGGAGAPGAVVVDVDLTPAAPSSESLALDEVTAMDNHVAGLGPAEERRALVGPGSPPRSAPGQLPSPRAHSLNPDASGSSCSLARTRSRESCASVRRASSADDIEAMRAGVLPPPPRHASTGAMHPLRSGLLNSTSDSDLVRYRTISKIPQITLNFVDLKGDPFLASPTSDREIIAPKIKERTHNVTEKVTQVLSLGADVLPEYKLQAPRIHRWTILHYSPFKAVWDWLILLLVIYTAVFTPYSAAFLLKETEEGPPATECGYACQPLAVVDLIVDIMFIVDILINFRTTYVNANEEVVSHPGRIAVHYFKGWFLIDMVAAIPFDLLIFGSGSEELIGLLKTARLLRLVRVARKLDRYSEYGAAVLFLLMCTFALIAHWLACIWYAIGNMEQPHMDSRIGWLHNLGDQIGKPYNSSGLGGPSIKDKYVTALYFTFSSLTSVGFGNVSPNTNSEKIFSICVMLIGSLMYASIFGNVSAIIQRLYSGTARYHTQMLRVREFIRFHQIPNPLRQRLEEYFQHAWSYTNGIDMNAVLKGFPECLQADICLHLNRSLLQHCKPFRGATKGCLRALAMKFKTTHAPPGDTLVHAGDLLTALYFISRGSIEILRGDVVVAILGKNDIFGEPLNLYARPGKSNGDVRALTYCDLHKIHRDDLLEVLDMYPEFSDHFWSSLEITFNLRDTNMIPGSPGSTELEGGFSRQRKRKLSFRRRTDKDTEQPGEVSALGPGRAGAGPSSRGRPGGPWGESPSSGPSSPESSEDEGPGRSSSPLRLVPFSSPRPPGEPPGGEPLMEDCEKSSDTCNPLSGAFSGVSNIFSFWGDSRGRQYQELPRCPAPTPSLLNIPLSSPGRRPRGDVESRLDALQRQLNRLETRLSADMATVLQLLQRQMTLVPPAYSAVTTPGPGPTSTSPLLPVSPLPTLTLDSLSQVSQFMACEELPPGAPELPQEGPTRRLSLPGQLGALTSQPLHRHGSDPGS
# Sequence of hERG (KCNH2) (Q12809 whole entry): as above
# T1 sequence (Q06187 whole entry, the tested form may be a part): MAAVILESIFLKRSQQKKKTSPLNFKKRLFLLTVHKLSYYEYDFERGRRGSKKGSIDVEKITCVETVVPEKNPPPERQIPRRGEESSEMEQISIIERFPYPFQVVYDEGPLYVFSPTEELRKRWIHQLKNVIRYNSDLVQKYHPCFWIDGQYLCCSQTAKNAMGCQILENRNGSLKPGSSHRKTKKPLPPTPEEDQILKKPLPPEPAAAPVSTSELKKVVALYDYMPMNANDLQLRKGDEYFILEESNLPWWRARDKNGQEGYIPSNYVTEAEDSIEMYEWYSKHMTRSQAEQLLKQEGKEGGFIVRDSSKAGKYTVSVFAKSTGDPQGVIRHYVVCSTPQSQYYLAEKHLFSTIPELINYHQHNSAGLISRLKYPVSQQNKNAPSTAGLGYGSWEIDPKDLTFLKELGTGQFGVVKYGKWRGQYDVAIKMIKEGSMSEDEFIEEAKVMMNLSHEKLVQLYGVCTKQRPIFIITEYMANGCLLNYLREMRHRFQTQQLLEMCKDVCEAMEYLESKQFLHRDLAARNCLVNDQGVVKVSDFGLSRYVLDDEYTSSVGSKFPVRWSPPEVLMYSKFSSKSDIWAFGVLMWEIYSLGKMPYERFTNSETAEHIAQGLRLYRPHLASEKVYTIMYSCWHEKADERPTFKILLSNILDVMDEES
"Papp A→B at 2 h, 1 µM [4]",microsomal CLint at 1 µM [7],solubility kinetic [8],IC50 [11],SMILES,other results
9 ×10⁻⁶ cm/s,68 µL/min/mg,169 µM,–,C=CC(=O)N1CCC(O)(CNc2ncnc(N)c2-c2ccc(Oc3ccccc3)cc2)CC1,inhibition in vivo at 1 mg/kg [1]: 37%; inhibition in vivo at 1 mg/kg [2]: 42%; inhibition in vivo at 1 mg/kg [3]: 15%; Cmax [5]: 257 nM; inhibition at 10 µM [6]: 45%
1.6 ×10⁻⁶ cm/s,277 µL/min/mg,< 2.4 µM,0.0029 to 0.003 µM,C=CC(=O)Nc1cccc(Oc2ncnc(N)c2-c2ccc(Oc3ccccc3)cc2)c1,Ratio IC50 [9]: 25 to 30; IC50 [10]: 0.078 µM; inhibition at 10 µM [6]: 3%; IC50 [12]: 0.0099 µM; efflux ratio [13]: 4.3
–,–,–,0.29 µM,Nc1ncnc(NCC2CCN(C(=O)C3=CCC3)CC2)c1-c1ccc(Oc2ccccc2)cc1,IC50 [12]: 0.29 µM
–,–,–,1.2 µM,C=CC(=O)N1CCC(CNc2ncnc(N)c2-c2ccc(C(=O)Nc3ccccc3)cc2)CC1,–
–,–,–,> 100 µM,C=CC(=O)N1CCC(CNc2ncnc(N)c2-c2ccc(Oc3ccccc3)cc2C(F)(F)F)CC1,–
–,–,–,1.5 µM,C=CC(=O)NC1CCCN(c2ncnc(N)c2-c2ccc(Oc3ccccc3)cc2)C1 (stereo not drawn),–
–,–,–,–,C=CC(=O)Nc1cccc(Oc2ncncc2-c2ccc(Oc3ccccc3)cc2)c1,inhibition at 10 µM [6]: 46%
–,–,–,–,Nc1ncnc(NCC2CCN(C(=O)CCl)CC2)c1-c1ccc(Oc2ccccc2)cc1,remaining at 4 h [15]: 49%
–,688 µL/min/mg,–,0.73 µM,C=CC(=O)N1CCC(CNc2ncnc(N)c2-c2ccc(Oc3ccncc3)cc2)CC1,–
–,598 µL/min/mg,–,–,"C=CC(=O)N1CCCC(Nc2ncnc(N)c2-c2ccc(Oc3ccccc3)cc2)C1 (single isomer, unassigned)",IC50 [10]: 0.55 µM; inhibition at 10 µM [6]: 43%
–,143 µL/min/mg,–,0.16 µM,C=CC(=O)N1CCC(CNc2ncnc(N)c2-c2cc(F)c(Oc3ccccc3)cc2F)CC1,–
–,–,–,–,CN(Cc1cnc2nc(N)nc(N)c2n1)c1ccc(C(=O)N[C@@H](CCC(=O)O)C(=O)O)cc1 [METHOTREXATE],Activity [16]: Active; Activity [17]: 60%
–,–,–,–,C=CS(=O)(=O)N1CCC(CNc2ncnc(N)c2-c2ccc(Oc3ccccc3)cc2)CC1,remaining at 4 h [15]: 16%
–,–,–,1.51 µM,C=CC(=O)N1CCC(Nc2ncnc(N)c2-c2ccc(Oc3ccccc3)cc2)CC1,–
–,–,–,0.0002 µM,C#CC(=O)N1CCC(CNc2ncnc(N)c2-c2ccc(Oc3ccccc3)cc2)CC1,remaining at 4 h [15]: 34%
25.2 ×10⁻⁶ cm/s,77 µL/min/mg,160 µM,–,"C=CC(=O)N1CCC(Nc2ncnc(N)c2-c2ccc(Oc3ccccc3)cc2)C1 (single isomer, unassigned)",inhibition at 10 µM [6]: 40%
10 ×10⁻⁶ cm/s,41 µL/min/mg,154 µM,–,C=CC(=O)N[C@H]1CC[C@@H](Nc2ncnc(N)c2-c2ccc(Oc3ccccc3)cc2)CC1,–
23.6 ×10⁻⁶ cm/s,202 µL/min/mg,158 µM,–,C=CC(=O)N[C@@H]1CC[C@H](Nc2ncnc(N)c2-c2ccc(Oc3ccccc3)cc2)C1 (relative stereo),–
–,145 µL/min/mg,–,0.018 µM,C=CC(=O)N1CCC(CNc2ncnc(N)c2-c2ccc(Oc3ccc(C)cc3)cc2)CC1,–
–,–,–,0.044 µM,C=CC(=O)Nc1cccc(Oc2ccncc2-c2ccc(Oc3ccccc3)cc2)c1,–
–,199 µL/min/mg,–,–,C=CC(=O)N1CCC(CNc2ncnc(N)c2-c2ccc(Oc3cccc(F)c3)cc2)CC1,–
–,–,–,0.005 µM,C=CC(=O)Nc1cccc(Oc2ccnc(N)c2-c2ccc(Oc3ccccc3)cc2)c1,Ratio IC50 [9]: 25 to 30; IC50 [10]: 0.14 µM; inhibition at 10 µM [6]: 81%
–,–,–,–,CC(=O)N1CCC(CNc2ncnc(N)c2-c2ccc(Oc3ccccc3)cc2)CC1,IC50 [18]: 8.6 to 8.7 µM
–,–,–,0.008 µM,C=CC(=O)Nc1cccc(-c2c(N)ncnc2Nc2ccc(Oc3ccccc3)cc2)c1,IC50 [10]: 0.001 µM
–,143 µL/min/mg,–,0.15 µM,C=CC(=O)N1CCC(CNc2ncnc(N)c2-c2ccc(Oc3ccc(F)cc3)cc2)CC1,–

SMILES,"Papp A→B at 2 h, 1 µM [4]",microsomal CLint at 1 µM [7],solubility kinetic [8],IC50 [11],other results
C=CC(=O)Nc1cccc(Nc2ncnc(N)c2-c2ccc(Oc3ccccc3)cc2)c1,4.2 ×10⁻⁶ cm/s,43 µL/min/mg,16 µM,0.004 µM,Ki [14]: 0.53 µM; IC50 [10]: 0.004 µM; IC50 [12]: 0.019 µM; efflux ratio [13]: 1.6
C=CC(=O)NC12CCC(Nc3ncnc(N)c3-c3ccc(Oc4ccccc4)cc3)(C1)C2,21.7 ×10⁻⁶ cm/s,36 µL/min/mg,110 µM,0.0099 µM,Ki [14]: 1.3 µM; IC50 [12]: 0.07 µM; efflux ratio [13]: 1.4
C=CC(=O)N1CC2(CC(Nc3ncnc(N)c3-c3ccc(Oc4ccccc4)cc3)C2)C1,9.3 ×10⁻⁶ cm/s,777 µL/min/mg,153 µM,–,Ki [14]: 0.78 µM
C=CC(=O)N[C@@H]1CCC[C@H](Nc2ncnc(N)c2-c2ccc(Oc3ccccc3)cc2)C1 (relative stereo),11.9 ×10⁻⁶ cm/s,27 µL/min/mg,134 µM,–,Ki [14]: 1.8 µM

# — ChEMBL document CHEMBL4373703 (J Med Chem, 2019)
